pIC50: −log10 of the molar value. Active and inactive are the calls of the source. No cut-off for these calls is given here.
Key:
[1] = target: T1, Glycogen synthase kinase-3 beta (Homo sapiens, UniProt P49841); test: Inhibition of GSK3-beta at 10 uM by Z'-LYTE kinase assay
Method in brief: (§1)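 Z'-LYTE fluorescence-ratio (FRET) kinase assay with GSK-3β and its peptide substrate. Relative inhibition was plotted against increasing compound concentrations and IC50 taken from the inhibition curves. […] is percent inhibition at a single 10 µM compound concentration.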
Target sequence in this assay (P49841 whole entry, looked up): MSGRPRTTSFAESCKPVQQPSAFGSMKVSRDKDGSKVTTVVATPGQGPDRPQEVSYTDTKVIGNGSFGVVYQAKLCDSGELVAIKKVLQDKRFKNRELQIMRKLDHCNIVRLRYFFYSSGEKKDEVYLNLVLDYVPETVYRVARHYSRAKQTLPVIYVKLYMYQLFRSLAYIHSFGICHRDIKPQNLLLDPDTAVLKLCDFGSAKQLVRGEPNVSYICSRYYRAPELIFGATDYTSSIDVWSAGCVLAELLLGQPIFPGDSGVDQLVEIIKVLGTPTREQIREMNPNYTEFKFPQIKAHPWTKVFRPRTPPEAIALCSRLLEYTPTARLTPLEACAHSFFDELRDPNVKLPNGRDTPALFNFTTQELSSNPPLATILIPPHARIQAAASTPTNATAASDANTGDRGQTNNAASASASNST

[2] = Inhibition of PKA at 100 uM
[3] = target: T2, Protein kinase C alpha type (Homo sapiens, UniProt P17252); test: Inhibition of PKCalpha at 100 uM
[4] = Inhibition of CSNK2 at 100 uM
[5] = target: T1, Glycogen synthase kinase-3 beta; test: Inhibition of GSK3-beta by Z'-LYTE kinase assay; method in brief: as §1
Target sequence in this assay (P49841 whole entry): as the sequence (P49841 whole entry, looked up) above

[6] = target: Cyclin-dependent kinase 1 (Homo sapiens) (UniProt P06493); test: Inhibition of CDK1 at 100 uM
[7] = target: T2, Protein kinase C alpha type; test: Inhibition of PKCalpha
Method in brief: (§2)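 Counter-screen kinases (PKA, CSNK2, PKC, CDK1) were run under near-identical reaction conditions per the manufacturer's instructions, each with its own suitable substrate. Values are percent inhibition at a single 100 µM compound concentration, or IC50 in µM.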

[8] = target: T1, Glycogen synthase kinase-3 beta; test: Inhibition of GSK3-beta by ATP competitive inhibition based assay
Method in brief: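 GSK-3β enzyme velocity was measured with substrate across various ATP levels at increasing inhibitor concentrations. Mode of inhibition was read from Lineweaver–Burk double-reciprocal plots.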
Target sequence in this assay (P49841 whole entry, looked up): as the sequence (P49841 whole entry, looked up) above

[9] = Inhibition of PKA; method in brief: as §2
[10] = target: T1, Glycogen synthase kinase-3 beta; test: Inhibition of GSK3-beta in myoblasts assessed as beta-casein accumulation at 2 uM after 3 hrs by immunoblot; conditions: in the assay text read “beta-catenin” for “beta-casein”
Method in brief: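 C2C12 myoblasts plated at 5 × 10⁵ were exposed to compound at 2 µM for 3 h. Cells were lysed for total protein, run on SDS–PAGE and immunoblotted with anti-β-catenin antibody.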
Target sequence in this assay (P49841 whole entry, looked up): as above

Cyclin-dependent kinase 1 (Homo sapiens), sequence (P06493 whole entry, looked up): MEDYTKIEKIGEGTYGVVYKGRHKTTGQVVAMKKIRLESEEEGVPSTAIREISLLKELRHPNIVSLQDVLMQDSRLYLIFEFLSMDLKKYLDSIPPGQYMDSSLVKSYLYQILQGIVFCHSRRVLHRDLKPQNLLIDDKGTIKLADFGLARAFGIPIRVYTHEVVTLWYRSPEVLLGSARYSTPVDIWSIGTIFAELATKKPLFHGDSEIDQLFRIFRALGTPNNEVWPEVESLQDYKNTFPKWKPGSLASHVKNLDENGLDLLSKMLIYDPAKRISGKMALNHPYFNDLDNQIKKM

Row | SMILES | inhibition [1] | inhibition [2] | inhibition [3] | inhibition [4] | pIC50 [5] | inhibition [6] | pIC50 [7] | Activity [8] | pIC50 [9] | Activity [10]
1 | O=c1sn(CCc2ccccc2)c(=O)n1Cc1ccc(F)cc1 | 80% | 20% | 51% | 31% | 5.73 | 20% | 4.41 | – | – | –
2 | O=c1sn(-c2ccccc2)c(=O)n1CCCl | 74% | 35% | 84% | 17% | 6.26 | 0% | 5.24 | Active | – | –
3 | CCOC(=O)Cn1sc(=O)n(-c2ccc(C(=O)OCC)cc2)c1=O | 75% | 81% | 78% | 36% | 5.99 | 12% | 4.32 | – | 5.16 | –
4 | CCOC(=O)Cn1sc(=O)n(-c2cccc(C(=O)OCC)c2)c1=O | 84% | 87% | 89% | 21% | 6.33 | 18% | 5.28 | Active | 5.66 | Active
5 | CCn1sc(=O)n(Cc2ccccc2)c1=O | 65% | 30% | 88% | 30% | 5.15 | 15% | 4.86 | – | – | –
6 | CCOC(=O)Cn1sc(=O)n(CC(=O)N2CCCCC2)c1=O | 65% | 75% | 93% | 21% | 6.27 | 15% | 5.39 | – | 4.77 | –

Reference: ChEMBL document CHEMBL1154539, “Identification of small molecules that inhibit GSK-3beta through virtual screening” (Bioorg Med Chem Lett, 2009)
